Activity calls are given as the source filed them. The rule behind the calls is not given here.
How the values were obtained:
MV4-11 = assay: Induction of cell cycle arrest in human MV4-11 cells assessed as G0/G1 phase incubated for 72 hrs by ribonucleaseA/propidium iodide staining based flow cytometry analysis; assay type: functional
Procedure, shortened: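 Cell cycle by PI: cells exposed for 72 h at 5 and 10 µM vs vehicle, washed twice, fixed overnight in pre-cooled 70% ethanol, then stained 45 min at room temperature with ribonuclease A and PI. Acquired on FACSCanto and phase fractions modelled.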

RS4-11 [1] = assay: cells; settings: Homo sapiens, RS4-11, 72 h, read-out: Activity
[2] = target: Histone-lysine N-methyltransferase SETD2 (Homo sapiens, UniProt Q9BYW2); assay: Inhibition of SETD2 (unknown origin) using SAM as substrate preincubated for 10 mins followed by substrate addition measured after 4 hrs by AlphaLISA method
RS4-11 [3] = assay: Toxicity in SCID mouse xenografted with human RS4-11 cells assessed as body weight LOSS at 25 to 50 mg/kg, ip qd administered consecutively for 21 days; assay type: functional, organism-based; settings: dose 25-50 mg/kg, time 21.0 day
Procedure, shortened: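 Female SCID mice, 4 weeks old, implanted subcutaneously in the flank with 1 × 10⁷ RS4:11 cells in 0.2 mL PBS. At about 100 mm³, groups of n = 8 received 25 or 50 mg/kg or vehicle intraperitoneally once daily for 21 days. Body weight and tumors measured twice weekly.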

KMS-11 [4] = assay: cells; settings: Homo sapiens, KMS-11, 72 h, read-out: Activity
[5] = target: Ras-related protein R-Ras2 (Homo sapiens) (UniProt P62070); assay: Inhibition of RRAS2 transcriptional activity in human KMS-11 cells assessed as reduction in H3K36 methylation at 10 uM measured after 72 hrs by chip q-PCR analysis; assay type: cell-based
Procedure, shortened: (§1)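 KMS11 cells treated with test agent or DMSO. ChIP with magnetic-bead enzymatic chromatin IP kit using anti-H3K36me2, anti-histone H3 and IgG control antibodies. H3K36me2 quantified by qPCR with primers spanning the promoter regions of TGFA, MET, PAK1 and RRAS2.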

[6] = AUC in CD-1 mouse at 2 mg/kg, iv measured up to 24 hrs by LC-MS/MS; assay type: ADME, organism-based; parameters: route intravenous, dose 2 mg/kg, time <=24; settings: in vivo
Procedure, shortened: (§2)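 CD-1 mice given a single 2 mg/kg dose i.p. or i.v. (n = 3 per group). Blood sampled at 0, 0.083, 0.25, 0.5, 1, 2, 4, 6, 8 and 24 h and centrifuged for plasma, with internal standard added. Plasma deproteinized with methanol/acetonitrile (1:1), supernatant diluted with acetonitrile/water, and compound measured by LC/MS/MS.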

[7] = target: Protransforming growth factor alpha (Homo sapiens) (UniProt P01135); assay: Inhibition of TGFA transcriptional activity in human KMS-11 cells assessed as reduction in H3K36 methylation at 10 uM measured after 72 hrs by chip q-PCR analysis; assay type: cell-based; procedure, shortened: as §1
MOLT-4 = assay: Antiproliferative activity against human MOLT-4 cells assessed as reduction in cell viability incubated for 6 days by CCK8 assay
[8] = MRT in CD-1 mouse at 2 mg/kg, iv measured up to 24 hrs by LC-MS/MS; assay type: ADME, organism-based; settings: in vivo
Procedure, shortened: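 CD-1 mice dosed at 2 mg/kg i.p. or i.v., n = 3 per group. Blood sampled at 0, 0.083, 0.25, 0.5, 1, 2, 4, 6, 8 and 24 h and spun for plasma. Internal standard added, deproteinized with methanol/acetonitrile (1:1), supernatant diluted and analysed by LC/MS/MS.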

WSUDLCL2 = assay: Antiproliferative activity against human WSUDLCL2 cells assessed as reduction in cell viability incubated for 6 days by CCK8 assay
RS4-11 [9] = assay: Antiproliferative activity against human RS4-11 cells assessed as reduction in cell viability incubated for 6 days by CCK8 assay; assay type: functional, cell-based; settings: dose 1-100 µM, time 6.0 day
Procedure, shortened: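 Cells seeded in triplicate at 6000–20000 per well and left 24 h, then exposed to increasing concentrations for a further 6 days. Viability read with CCK-8 and growth IC50 derived from the dose–response.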

[10] = target: Histone-lysine N-methyltransferase 2A (Homo sapiens, UniProt Q03164); assay: Inhibition of MLLI (unknown origin) using SAM as substrate preincubated for 10 mins followed by substrate addition measured after 4 hrs by HTRF method
Procedure, shortened: (§3)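 HTRF assay: inhibitor plus enzyme preincubated 10 min at room temperature, then peptide/SAM mix added and incubated at room temperature. Antibody and SA-XL665 detection mix added for 1 h in subdued light. Emission read at 665 and 620 nm; IC50 from two separate experiments.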

[11] = target: Histone-lysine N-methyltransferase, H3 lysine-79 specific (Homo sapiens, UniProt Q8TEK3); assay: Inhibition of DOT1L (unknown origin) using SAM as substrate preincubated for 10 mins followed by substrate addition measured after 4 hrs by AlphaLISA method
KMS-11 [12] = assay: cells; settings: Homo sapiens, KMS-11, 72 h, read-out: Activity; remark: listed apart in the source
[13] = target: Histone-lysine N-methyltransferase 2B (Homo sapiens, UniProt Q9UMN6); assay: Inhibition of MLL4 (unknown origin) using SAM as substrate preincubated for 10 mins followed by substrate addition measured after 4 hrs by HTRF method; procedure, shortened: as §3
RS4-11 [14] = assay: cells; settings: Homo sapiens, RS4-11, 72 h, read-out: Activity; remark: listed apart in the source
RPMI-8226 = assay: Antiproliferative activity against human RPMI-8226 cells assessed as reduction in cell viability incubated for 6 days by CCK8 assay
[15] = Clearance in CD-1 mouse at 2 mg/kg, iv measured up to 24 hrs by LC-MS/MS; assay type: ADME, organism-based; settings: in vivo
Procedure, shortened: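 CD-1 mice given a single 2 mg/kg i.v. dose (n = 3). Plasma collected at 0–24 h (0.083, 0.25, 0.5, 1, 2, 4, 6, 8, 24 h), deproteinized with methanol/acetonitrile 1:1 and analysed by LC/MS/MS. Clearance derived from the plasma concentration–time data.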

[16] = target: Histone-lysine N-methyltransferase NSD2 (Homo sapiens, UniProt O96028, E1009K); assay: Inhibition of NSD2 E1009K mutant (unknown origin) using SAM as substrate preincubated for 10 mins followed by substrate addition measured after 4 hrs by AlphaLISA method
RS4-11 [17] = assay: Antitumor activity against human RS4-11 cells xenografted in SCID mouse assessed as tumor growth inhibition at 50 mg/kg, ip qd administered consecutively for 21 days relative to control; settings: RS4-11, ip, 504 h, read-out: TGI
HL-60 = assay: Antiproliferative activity against human HL-60 cells assessed as reduction in cell viability incubated for 6 days by CCK8 assay
OPM-2 = assay: Antiproliferative activity against human OPM-2 cells assessed as reduction in cell viability incubated for 6 days by CCK8 assay
[18] = Half life in CD-1 mouse at 2 mg/kg, ip measured up to 24 hrs by LC-MS/MS; assay type: ADME, organism-based; settings: in vivo; procedure, shortened: as §2

Sequence of Protransforming growth factor alpha (Homo sapiens) (P01135 whole entry): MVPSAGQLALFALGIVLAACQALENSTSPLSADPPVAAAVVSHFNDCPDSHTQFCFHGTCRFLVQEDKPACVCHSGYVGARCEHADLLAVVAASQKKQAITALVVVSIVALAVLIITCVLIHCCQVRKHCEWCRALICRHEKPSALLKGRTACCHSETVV
Sequence of Histone-lysine N-methyltransferase 2A (Q03164 1-2718 limits assumed): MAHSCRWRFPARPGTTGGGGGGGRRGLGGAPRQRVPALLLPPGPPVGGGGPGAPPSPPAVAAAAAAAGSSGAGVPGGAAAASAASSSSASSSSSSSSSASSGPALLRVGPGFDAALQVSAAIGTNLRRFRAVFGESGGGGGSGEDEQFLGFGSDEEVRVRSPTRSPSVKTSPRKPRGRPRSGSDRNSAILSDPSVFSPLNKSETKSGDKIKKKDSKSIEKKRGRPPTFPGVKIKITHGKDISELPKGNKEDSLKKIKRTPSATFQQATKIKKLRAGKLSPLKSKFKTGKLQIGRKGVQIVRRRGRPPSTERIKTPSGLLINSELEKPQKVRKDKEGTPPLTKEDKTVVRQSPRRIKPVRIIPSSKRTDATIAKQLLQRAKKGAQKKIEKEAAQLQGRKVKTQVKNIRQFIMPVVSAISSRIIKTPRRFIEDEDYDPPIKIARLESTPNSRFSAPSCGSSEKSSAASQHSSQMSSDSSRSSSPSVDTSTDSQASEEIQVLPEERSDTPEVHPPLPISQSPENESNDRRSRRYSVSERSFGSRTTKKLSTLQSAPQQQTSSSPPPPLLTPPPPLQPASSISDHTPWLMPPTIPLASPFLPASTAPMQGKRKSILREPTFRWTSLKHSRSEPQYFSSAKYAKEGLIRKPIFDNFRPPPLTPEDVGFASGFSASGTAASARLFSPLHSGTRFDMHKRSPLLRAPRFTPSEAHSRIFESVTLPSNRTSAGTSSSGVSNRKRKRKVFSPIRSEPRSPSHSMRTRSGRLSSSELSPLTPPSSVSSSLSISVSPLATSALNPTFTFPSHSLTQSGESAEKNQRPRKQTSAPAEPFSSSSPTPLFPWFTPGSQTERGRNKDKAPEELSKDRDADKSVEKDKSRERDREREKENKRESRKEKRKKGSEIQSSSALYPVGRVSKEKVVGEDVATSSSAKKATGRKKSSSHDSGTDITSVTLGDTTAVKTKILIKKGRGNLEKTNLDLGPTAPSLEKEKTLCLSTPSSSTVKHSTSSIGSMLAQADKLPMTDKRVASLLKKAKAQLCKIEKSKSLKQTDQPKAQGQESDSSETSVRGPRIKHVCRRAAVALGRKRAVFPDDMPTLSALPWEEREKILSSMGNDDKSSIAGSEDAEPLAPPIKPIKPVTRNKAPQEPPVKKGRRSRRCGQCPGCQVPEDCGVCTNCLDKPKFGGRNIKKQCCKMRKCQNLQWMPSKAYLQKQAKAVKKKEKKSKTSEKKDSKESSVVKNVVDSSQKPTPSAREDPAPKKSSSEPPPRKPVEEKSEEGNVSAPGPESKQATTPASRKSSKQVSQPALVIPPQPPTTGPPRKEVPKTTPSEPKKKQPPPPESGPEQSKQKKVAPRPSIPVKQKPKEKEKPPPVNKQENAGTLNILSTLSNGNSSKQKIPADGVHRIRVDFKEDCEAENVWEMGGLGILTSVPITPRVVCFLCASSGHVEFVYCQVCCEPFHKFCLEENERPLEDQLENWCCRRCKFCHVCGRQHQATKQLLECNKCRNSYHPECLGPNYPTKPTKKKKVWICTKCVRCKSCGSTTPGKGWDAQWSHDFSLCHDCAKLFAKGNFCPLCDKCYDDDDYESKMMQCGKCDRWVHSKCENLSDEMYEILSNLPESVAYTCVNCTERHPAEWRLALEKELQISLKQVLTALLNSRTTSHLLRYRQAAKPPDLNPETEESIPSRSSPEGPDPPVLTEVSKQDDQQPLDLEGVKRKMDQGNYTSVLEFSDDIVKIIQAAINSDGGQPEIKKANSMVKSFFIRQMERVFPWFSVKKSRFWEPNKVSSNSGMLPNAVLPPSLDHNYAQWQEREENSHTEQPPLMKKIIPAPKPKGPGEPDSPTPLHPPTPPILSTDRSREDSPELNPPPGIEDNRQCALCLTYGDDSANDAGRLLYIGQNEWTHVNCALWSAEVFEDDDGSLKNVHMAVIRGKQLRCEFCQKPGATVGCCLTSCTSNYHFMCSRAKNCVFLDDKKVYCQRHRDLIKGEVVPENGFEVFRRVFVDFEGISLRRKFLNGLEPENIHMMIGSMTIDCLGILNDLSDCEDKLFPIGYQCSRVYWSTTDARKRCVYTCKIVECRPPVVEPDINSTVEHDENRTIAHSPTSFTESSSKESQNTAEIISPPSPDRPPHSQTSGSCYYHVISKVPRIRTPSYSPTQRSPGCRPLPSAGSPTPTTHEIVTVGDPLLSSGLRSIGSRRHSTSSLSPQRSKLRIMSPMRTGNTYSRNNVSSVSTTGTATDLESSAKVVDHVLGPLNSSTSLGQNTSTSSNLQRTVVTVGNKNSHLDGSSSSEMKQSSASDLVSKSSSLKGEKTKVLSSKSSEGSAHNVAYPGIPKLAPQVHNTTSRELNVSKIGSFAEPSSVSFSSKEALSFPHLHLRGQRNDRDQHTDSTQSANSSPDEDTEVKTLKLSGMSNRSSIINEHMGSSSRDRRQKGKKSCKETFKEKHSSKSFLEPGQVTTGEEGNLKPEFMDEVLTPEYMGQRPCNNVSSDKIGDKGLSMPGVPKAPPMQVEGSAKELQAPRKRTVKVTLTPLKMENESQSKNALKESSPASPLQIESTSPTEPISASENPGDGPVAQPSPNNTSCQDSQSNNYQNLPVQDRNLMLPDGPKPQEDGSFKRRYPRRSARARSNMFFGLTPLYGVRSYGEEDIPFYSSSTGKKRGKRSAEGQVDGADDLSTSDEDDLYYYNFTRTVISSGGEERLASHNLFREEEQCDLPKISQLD
Sequence of Histone-lysine N-methyltransferase 2A (Q03164 2719-3969 limits assumed): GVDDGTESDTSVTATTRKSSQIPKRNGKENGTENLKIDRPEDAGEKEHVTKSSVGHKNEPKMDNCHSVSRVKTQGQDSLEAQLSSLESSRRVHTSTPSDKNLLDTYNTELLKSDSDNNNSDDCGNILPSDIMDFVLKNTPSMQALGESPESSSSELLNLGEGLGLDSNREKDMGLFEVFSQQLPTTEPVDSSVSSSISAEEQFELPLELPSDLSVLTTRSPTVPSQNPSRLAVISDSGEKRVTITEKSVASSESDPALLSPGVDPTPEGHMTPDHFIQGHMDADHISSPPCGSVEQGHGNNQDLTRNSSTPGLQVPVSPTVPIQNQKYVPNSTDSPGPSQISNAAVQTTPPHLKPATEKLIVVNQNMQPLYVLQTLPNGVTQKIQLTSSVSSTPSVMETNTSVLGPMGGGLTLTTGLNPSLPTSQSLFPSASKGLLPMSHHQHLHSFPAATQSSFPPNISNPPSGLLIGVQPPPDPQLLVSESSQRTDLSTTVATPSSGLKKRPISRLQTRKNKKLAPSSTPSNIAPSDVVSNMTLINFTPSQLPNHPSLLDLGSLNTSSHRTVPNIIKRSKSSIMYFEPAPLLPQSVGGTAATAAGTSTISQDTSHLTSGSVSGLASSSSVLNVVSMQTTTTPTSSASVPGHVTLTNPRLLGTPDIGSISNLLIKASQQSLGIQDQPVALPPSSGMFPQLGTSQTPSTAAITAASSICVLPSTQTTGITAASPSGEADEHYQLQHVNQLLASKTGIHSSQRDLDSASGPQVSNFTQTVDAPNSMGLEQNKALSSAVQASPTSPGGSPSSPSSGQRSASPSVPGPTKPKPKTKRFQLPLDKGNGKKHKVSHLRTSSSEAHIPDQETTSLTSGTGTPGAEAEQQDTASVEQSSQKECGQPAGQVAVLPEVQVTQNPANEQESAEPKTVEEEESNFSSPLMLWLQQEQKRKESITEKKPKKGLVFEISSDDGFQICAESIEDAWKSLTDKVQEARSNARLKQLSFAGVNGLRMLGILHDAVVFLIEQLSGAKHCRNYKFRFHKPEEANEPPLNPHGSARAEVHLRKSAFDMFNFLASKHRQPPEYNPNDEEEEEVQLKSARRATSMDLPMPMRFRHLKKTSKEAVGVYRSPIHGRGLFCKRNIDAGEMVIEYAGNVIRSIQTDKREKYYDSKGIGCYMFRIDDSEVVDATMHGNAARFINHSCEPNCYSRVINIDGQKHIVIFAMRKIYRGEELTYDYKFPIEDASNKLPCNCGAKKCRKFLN
Sequence of Ras-related protein R-Ras2 (Homo sapiens) (P62070 whole entry): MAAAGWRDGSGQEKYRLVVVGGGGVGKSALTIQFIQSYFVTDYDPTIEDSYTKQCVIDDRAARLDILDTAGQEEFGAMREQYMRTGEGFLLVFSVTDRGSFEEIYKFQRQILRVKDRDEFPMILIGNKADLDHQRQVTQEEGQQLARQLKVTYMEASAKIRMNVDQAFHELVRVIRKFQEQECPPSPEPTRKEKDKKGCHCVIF

IC50 [2]: > 20 µM | inhibition [5]: Active | AUC at 24 h [6]: 204 ng·h/mL | inhibition [7]: Active | MRT [8]: 23.8 min | IC50 [10]: > 20 µM | IC50 [11]: > 20 µM | IC50 [13]: > 20 µM | clearance [15]: 163 mL/min/kg | IC50 [16]: 3.1 µM | half-life [18]: 33.6 min
Compound: Cl.Nc1cccc2c(S(=O)(=O)NCc3ccccc3)cccc12
Activity (MV4-11): inactive | viability at 10 µM (RS4-11 [1]): 3.53% | Activity (RS4-11 [3]): Not toxic | viability at 10 µM (KMS-11 [4]): 50.4% | Activity (MOLT-4): Active | Activity (WSUDLCL2): Active | Activity (RS4-11 [9]): Dose-Dependent Effect | viability at 5 µM (KMS-11 [12]): 58.7% | viability at 5 µM (RS4-11 [14]): 2.19% | Activity (RPMI-8226): Active | inhibition in vivo at 50 mg/kg (RS4-11 [17]): 37.2% | Activity (HL-60): Active | Activity (OPM-2): Active

From ChEMBL document CHEMBL4825702, “5-Aminonaphthalene derivatives as selective nonnucleoside nuclear receptor binding SET domain-protein 2 (NSD2) inhibitors for the treatment of multiple myeloma” (Eur J Med Chem, 2021)
